Laboratory results taken from ChEMBL document CHEMBL1130123, “Optimization of 3-(1H-indazol-3-ylmethyl)-1,5-benzodiazepines as potent, orally active CCK-A agonists” (J Med Chem, 1997).

Experiments:
[1] = Oral bioavailability in Long-Evans rats at an intravenous dose of 6.3 mg/kg; Not active; assay type: ADME, organism-based; settings: rat, in vivo
[2] = Maximum concentration at an peroral dose of 6.2 mg/kg in rat; assay type: ADME, organism-based; set-up: dose 6.2 mg/kg, route oral; settings: in vivo, po
[3] = Maximum concentration at an intraduodenal dose of 6.6 mg/kg in rat; assay type: ADME, organism-based; set-up: dose 6.6 mg/kg, route intraduodenal; settings: in vivo
[4] = Half life period at an intravenous dose of 6.3 mg/kg in rat; assay type: ADME, organism-based; set-up: dose 6.3 mg/kg, route intravenous; settings: in vivo
Rattus norvegicus [5] = assay: (§1) Maximal response at 0.5 umol/kg intraperitoneal dose; assay type: functional
Rattus norvegicus [6] = assay: Anorectic potency in rat was tested and intraperitoneal dose that produces a half maximal response (in vivo); assay type: functional; settings: ip
Mus musculus [7] = assay: maximal response at 1 nmol/kg peroral dose; assay type: functional
[8] = Maximum concentration at an intravenous dose of 6.3 mg/kg; assay type: ADME, organism-based; set-up: dose 6.3 mg/kg, route intravenous; settings: rat, in vivo
[9] = Volume of distribution at steady state at an intravenous dose of 6.3 mg/kg in rat; assay type: ADME, organism-based; set-up: dose 6.3 mg/kg, route intravenous; settings: in vivo, read-out: Vss
Mus musculus [10] = assay: Peroral dose that produces a half maximal response in mouse gall bladder emptying assay (in vivo); assay type: functional; settings: po
Mus musculus [11] = assay: Maximal response at 1 nmol/kg intraperitoneal dose; assay type: functional
[12] = Oral bioavailability in Long-Evans rats at an peroral dose of 6.2 mg/kg; assay type: ADME, organism-based; settings: rat, in vivo
[13] = Oral bioavailability in Long-Evans rats at an intraduodenal dose of 6.6 mg/kg; assay type: ADME, organism-based; settings: rat, in vivo, other: intraduodenal
Mus musculus [14] = assay: Intraperitoneal dose that produces a half maximal response in mouse gall bladder emptying assay (in vivo); assay type: functional; settings: ip
[15] = Total body clearance at an intravenous dose of 6.3 mg/kg in rat; assay type: ADME, organism-based; set-up: dose 6.3 mg/kg, route intravenous; settings: in vivo
Mus musculus [16] = assay: Maximal response at 1 nmol/kg peroral dose; assay type: functional
Cavia porcellus [17] = species on record: Cavia porcellus; assay: In vitro functional efficacy relative to CCK-8 in inducing contraction of the isolated guinea pig gallbladder (GPGB) at a 1 uM concentration.
How it was run: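 Isolated guinea pig gallbladder, ligand 1 μM, 30 min at 37 °C; maximal contraction expressed relative to CCK-8 (1 μM) = 100%; values ± 5%.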

Cavia porcellus [18] = species on record: Cavia porcellus; assay: In vitro functional agonist activity in the isolated guinea pig gall bladder, concentration at which 50% of the maximal contraction observed was reported.; settings: read-out: ED50 (the source's name)
[19] = molecular target: T1, Gastrin/cholecystokinin type B receptor (Homo sapiens, UniProt P32239); assay: In vitro for binding affinity against human cholecystokinin type B receptor.
T1 sequence (P32239 whole entry): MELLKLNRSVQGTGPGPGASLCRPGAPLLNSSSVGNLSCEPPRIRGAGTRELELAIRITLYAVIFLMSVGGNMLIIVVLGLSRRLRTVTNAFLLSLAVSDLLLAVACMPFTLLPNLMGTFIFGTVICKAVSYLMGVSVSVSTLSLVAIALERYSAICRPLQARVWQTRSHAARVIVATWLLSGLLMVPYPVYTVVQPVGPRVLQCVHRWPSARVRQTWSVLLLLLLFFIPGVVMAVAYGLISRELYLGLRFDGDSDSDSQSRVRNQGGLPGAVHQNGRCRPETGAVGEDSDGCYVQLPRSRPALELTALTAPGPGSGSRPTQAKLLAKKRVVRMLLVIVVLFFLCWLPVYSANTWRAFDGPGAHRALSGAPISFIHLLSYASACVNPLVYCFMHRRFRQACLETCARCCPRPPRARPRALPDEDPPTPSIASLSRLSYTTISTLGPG

[20] = molecular target: T2, Cholecystokinin receptor type A (Homo sapiens, UniProt P32238); assay: In vitro for binding affinity against human cholecystokinin type A receptor.
T2 sequence (P32238 whole entry): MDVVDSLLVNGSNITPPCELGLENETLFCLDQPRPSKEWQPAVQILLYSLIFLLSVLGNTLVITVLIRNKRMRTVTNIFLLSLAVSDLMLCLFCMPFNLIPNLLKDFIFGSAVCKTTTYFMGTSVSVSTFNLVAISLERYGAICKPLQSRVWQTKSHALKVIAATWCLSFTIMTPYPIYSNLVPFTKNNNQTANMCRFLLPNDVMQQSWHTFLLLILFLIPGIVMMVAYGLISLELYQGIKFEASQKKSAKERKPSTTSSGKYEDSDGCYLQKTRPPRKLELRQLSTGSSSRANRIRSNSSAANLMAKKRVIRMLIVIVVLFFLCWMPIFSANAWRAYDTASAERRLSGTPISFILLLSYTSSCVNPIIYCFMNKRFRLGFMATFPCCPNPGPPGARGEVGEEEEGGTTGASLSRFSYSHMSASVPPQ

[21] = Maximum concentration at an intravenous dose of 6.5 mg/kg in rat; assay type: ADME, organism-based; set-up: dose 6.5 mg/kg, route intravenous; settings: in vivo
[22] = Half life period at an intravenous dose of 6.5 mg/kg in rat; assay type: ADME, organism-based; set-up: dose 6.5 mg/kg, route intravenous; settings: in vivo
[23] = Oral bioavailability in Long-Evans rats at an peroral dose of 6.5 mg/kg; assay type: ADME, organism-based; settings: rat, in vivo
[24] = Volume of distribution at steady state at an intravenous dose of 6.5 mg/kg in rat; assay type: ADME, organism-based; set-up: dose 6.5 mg/kg, route intravenous; settings: in vivo, read-out: Vss
[25] = Total body clearance at an intravenous dose of 6.5 mg/kg in rat; assay type: ADME, organism-based; set-up: dose 6.5 mg/kg, route intravenous; settings: in vivo
Mus musculus [26] = assay: as §1; assay type: functional
[27] = Total body clearance at an intravenous dose of 5.5 mg/kg in rat; assay type: ADME, organism-based; set-up: dose 5.5 mg/kg, route intravenous; settings: in vivo
[28] = Maximum concentration at an peroral dose of 6.3 mg/kg in rat; assay type: ADME, organism-based; set-up: dose 6.3 mg/kg, route oral; settings: in vivo, po
[29] = Oral bioavailability in Long-Evans rats at an peroral dose of 6.3 mg/kg; assay type: ADME, organism-based; settings: rat, in vivo
[30] = Maximum concentration at an intravenous dose of 5.5 mg/kg in rat; assay type: ADME, organism-based; set-up: dose 5.5 mg/kg, route intravenous; settings: in vivo
[31] = Half life period at an intravenous dose of 5.5 mg/kg in rat; assay type: ADME, organism-based; set-up: dose 5.5 mg/kg, route intravenous; settings: in vivo
[32] = Volume of distribution at steady state at an intravenous dose of 5.5 mg/kg in rat; assay type: ADME, organism-based; set-up: dose 5.5 mg/kg, route intravenous; settings: in vivo, read-out: Vss

Compound	ED50 (Mus musculus [10]) [µmol/kg]	Max (Mus musculus [11]) [%]	ED50 (Mus musculus [14]) [µmol/kg]	Max (Cavia porcellus [17]) [%]	EC50 (Cavia porcellus [18]) [nM]	IC50 [19] [nM]	IC50 [20] [nM]	also measured
COc1ccc(N(C(=O)CN2C(=O)C(Cc3n[nH]c4ccccc34)C(=O)N(c3ccccc3)c3ccccc32)C(C)C)cc1 (stereo unspecified)	0.01	97	0.0002	–	–	–	–	F [1]: Not Active; Cmax [2]: 20 ng/mL; Cmax [3]: 193 ng/mL; half-life [4]: 2.1 h; Max (Rattus norvegicus [5]): 98%; ED50 (Rattus norvegicus [6]): 0.05 µmol/kg; Max (Mus musculus [7]): 89%; Cmax [8]: 2100 ng/mL; Vd [9]: 5.17 L/kg; bioavailability [12]: 8%; bioavailability [13]: 16%; clearance [15]: 38 mL/min/kg
COc1ccc(N(C(=O)CN2C(=O)C(Cc3nn(C)c4ccccc34)C(=O)N(c3ccccc3)c3ccccc32)C(C)C)cc1 (stereo unspecified)	0.03	83	0.0008	–	–	–	–	Max (Rattus norvegicus [5]): 98%; ED50 (Rattus norvegicus [6]): 0.22 µmol/kg; Max (Mus musculus [16]): 84%
COc1ccc(N(C(=O)CN2C(=O)C(Cc3[nH]nc4c3CCCC4)C(=O)N(c3ccccc3)c3ccccc32)C(C)C)cc1 (stereo unspecified)	–	–	–	80	300	2950	129	–
COc1ccc(N(C(=O)CN2C(=O)C(C)(Cc3nn(C)c4ccccc34)C(=O)N(c3ccccc3)c3ccccc32)C(C)C)cc1 (stereo unspecified)	0.45	–	0.01	60	240	–	38.9	Cmax [2]: 20 ng/mL; Cmax [21]: 3270 ng/mL; half-life [22]: 7.5 h; Max (Mus musculus [16]): 75%; bioavailability [23]: 4%; Vd [24]: 11.1 L/kg; clearance [25]: 31 mL/min/kg
CC(C)N(C(=O)CN1C(=O)C(Cc2n[nH]c3ccccc23)C(=O)N(c2ccccc2)c2ccccc21)c1ccc2c(c1)OCO2 (stereo unspecified)	–	–	–	100	20	724	355	–
COc1ccc(N(C(=O)CN2C(=O)C(C)(Cc3c[nH]c4ccccc34)C(=O)N(c3ccccc3)c3ccccc32)C(C)C)cc1 (stereo unspecified)	0.38	91	0.0008	–	–	–	–	Max (Mus musculus [7]): 46%
CC(C)N(C(=O)CN1C(=O)C(Cc2n[nH]c3ccccc23)C(=O)N(c2ccccc2)c2ccccc21)c1ccc(C(F)(F)F)cc1 (stereo unspecified)	–	–	–	80	230	1660	661	–
COc1ccc(N(C(=O)CN2C(=O)C(Cc3n[nH]c4ncccc34)C(=O)N(c3ccccc3)c3ccccc32)C(C)C)cc1 (stereo unspecified)	–	–	–	90	40	11200	112	–
COc1ccc(N(C(=O)CN2C(=O)C(Cc3n[nH]c4ccccc34)(OC)C(=O)N(c3ccccc3)c3ccccc32)C(C)C)cc1 (stereo unspecified)	0.1	89	0.0003	70	70	3630	14.5	Max (Mus musculus [26]): 52%; clearance [27]: 35 mL/min/kg; Cmax [28]: 90 ng/mL; bioavailability [29]: 5%; Cmax [30]: 4900 ng/mL; Max (Mus musculus [16]): 72%; half-life [31]: 3.4 h; Vd [32]: 7.63 L/kg
COc1ccc(N(C(=O)CN2C(=O)C(Cc3n[nH]c4ccccc34)C(=O)N(c3ccccc3)c3ccccc32)C2CCCC2)cc1 (stereo unspecified)	–	–	–	90	40	776	17	–
COc1ccc(N(C(=O)CN2C(=O)C(C)(Cc3cn(C)c4ccccc34)C(=O)N(c3ccccc3)c3ccccc32)C(C)C)cc1 (stereo unspecified)	–	–	–	40	–	–	17.8	–
COc1ccc(N(C(=O)CN2C(=O)C(Cc3c[nH]c4ccccc34)(OC)C(=O)N(c3ccccc3)c3ccccc32)C(C)C)cc1 (stereo unspecified)	–	84	–	60	150	29500	13.8	Max (Mus musculus [16]): 54%
COc1ccc(N(C(=O)CN2C(=O)C(Cc3n[nH]c4cccc(F)c34)C(=O)N(c3ccccc3)c3ccccc32)C(C)C)cc1 (stereo unspecified)	–	–	–	100	70	1700	17.4	–
COc1ccccc1N(C(=O)CN1C(=O)C(Cc2n[nH]c3ccccc23)C(=O)N(c2ccccc2)c2ccccc21)C(C)C (stereo unspecified)	–	–	–	40	830	129	–	–
CC(C)N(C(=O)CN1C(=O)C(Cc2n[nH]c3ccccc23)C(=O)N(c2ccccc2)c2ccccc21)c1ccc(F)cc1 (stereo unspecified)	–	–	–	100	60	479	138	–
